This is an account of results in ChEMBL document CHEMBL1126829, “Synthesis and relative potencies of new constrained CRF antagonists” (1993).

Where a SMILES comes first, the peptide text is derived from it. [ ]: non-standard residue; d: D form. NMeL = CN[C@@H](CC(C)C)C(=O)O; NMeA = CN[C@@H](C)C(=O)O

The species named for test [1] is Rattus norvegicus. Nature of the test: Compound was tested in vitro to antagonize CRF-induced release of ACTH by rat pituitary cells in culture. Type of test: functional, Pituitary gland cell. The method, boiled down:
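Collagenase-dispersed rat anterior pituitary cells were grown in monolayer culture for 3–5 days. Cells were then incubated for 3 h with peptide at several doses against 1 nM CRF stimulation (n = 3). ACTH secreted into the medium was measured by double-antibody RIA. Relative potencies were derived from the dose-response curves.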

For test [2], the species on record is Rattus norvegicus. Nature of the test: Percent intrinsic activity was determined in rat pituitary cells. It is filed as functional, Pituitary gland cell.

For the compound H-DLTFHLLREMLEMAKAEQEAEQAALNRLLLEEA-NH2, in the test listed under Rattus norvegicus [1], the Potency came to 0.12. In the test filed under Rattus norvegicus [2], this compound came in with an IA of 14%. In the test filed under Rattus norvegicus [1], `CSCC[C@H](NC(=O)[C@H](CCC(=O)O)NC(=O)[C@H](CCCN=C(N)N)NC(=O)[C@H](CC(C)C)N(C)C(=O)[C@H](CC(C)C)NC(=O)[C@H](Cc1c[nH]cn1)NC(=O)[C@H](Cc1ccccc1)NC(=O)[C@@H](NC(=O)[C@H](CC(C)C)N(C)C(=O)[C@@H](N)CC(=O)O)[C@@H](C)O)C(=O)N[C@@H](CC(C)C)C(=O)N[C@@H](CCC(=O)O)C(=O)N[C@@H](CCSC)C(=O)N(C)[C@@H](C)C(=O)N[C@@H](CCCCN)C(=O)N[C@@H](C)C(=O)N[C@@H](CCC(=O)O)C(=O)N[C@@H](CCC(N)=O)C(=O)N(C)[C@@H](CC(C)C)C(=O)N[C@@H](C)C(=O)N[C@@H](CCC(=O)O)C(=O)N[C@@H](CCC(N)=O)C(=O)N[C@@H](C)C(=O)N(C)[C@@H](C)C(=O)N[C@@H](CC(C)C)C(=O)N[C@@H](CC(N)=O)C(=O)N[C@@H](CCCN=C(N)N)C(=O)N[C@@H](CC(C)C)C(=O)N(C)[C@@H](CC(C)C)C(=O)N[C@@H](CC(C)C)C(=O)N[C@@H](CCC(=O)O)C(=O)N[C@@H](CCC(=O)O)C(=O)N(C)[C@@H](C)C(N)=O` (H-D[NMeL]TFHL[NMeL]REMLEM[NMeA]KAEQ[NMeL]AEQA[NMeA]LNRL[NMeL]LEE[NMeA]-NH2) came in with a Potency of 0. Besides, the IA in the test listed under Rattus norvegicus [2] is listed as 0%. In the test filed under Rattus norvegicus [2], `CCCC[C@H](NC(=O)[C@H](CCC(=O)O)NC(=O)[C@H](CC(C)C)NC(=O)[C@@H](NC(=O)[C@H](CCC(=O)O)NC(=O)[C@H](CCCN=C(N)N)NC(=O)[C@H](CC(C)C)NC(=O)[C@](C)(CC(C)C)NC(=O)[C@H](Cc1c[nH]cn1)NC(=O)[C@H](N)Cc1ccccc1)C(C)C)C(=O)N[C@@H](C)C(=O)N[C@@H](CCCN=C(N)N)C(=O)NC(C)(C)C(=O)N[C@@H](CCC(=O)O)C(=O)N[C@@H](CCC(N)=O)C(=O)N[C@@H](CC(C)C)C(=O)NC(C)(C)C(=O)N[C@@H](CCC(N)=O)C(=O)N[C@@H](CCC(N)=O)C(=O)NC(C)(C)C(=O)N[C@@H](Cc1c[nH]cn1)C(=O)N[C@@H](CO)C(=O)N[C@@H](CC(N)=O)C(=O)N[C@@H](CCCN=C(N)N)C(=O)N[C@@H](CCCCN)C(=O)N[C@@H](CC(C)C)C(=O)N[C@@H](CCCC)C(=O)N[C@@H](CCC(=O)O)C(=O)N[C@H](C(=O)N[C@H](C(N)=O)[C@@H](C)CC)[C@@H](C)CC` returned an IA of 23%. Still for that read-out and setting: the same measure for `CCCC[C@H](NC(=O)[C@H](CCC(=O)O)NC(=O)[C@H](CC(C)C)NC(=O)[C@@H](NC(=O)[C@H](CCC(=O)O)NC(=O)[C@H](CCCN=C(N)N)NC(=O)[C@](C)(CC(C)C)NC(=O)[C@H](CC(C)C)NC(=O)[C@H](Cc1c[nH]cn1)NC(=O)[C@H](N)Cc1ccccc1)C(C)C)C(=O)N[C@@H](C)C(=O)N[C@@H](CCCN=C(N)N)C(=O)NC(C)(C)C(=O)N[C@@H](CCC(=O)O)C(=O)N[C@@H](CCC(N)=O)C(=O)N[C@@H](CC(C)C)C(=O)NC(C)(C)C(=O)N[C@@H](CCC(N)=O)C(=O)N[C@@H](CCC(N)=O)C(=O)NC(C)(C)C(=O)N[C@@H](Cc1c[nH]cn1)C(=O)N[C@@H](CO)C(=O)N[C@@H](CC(N)=O)C(=O)N[C@@H](CCCN=C(N)N)C(=O)N[C@@H](CCCCN)C(=O)N[C@@H](CC(C)C)C(=O)N[C@@H](CCCC)C(=O)N[C@@H](CCC(=O)O)C(=O)N[C@H](C(=O)N[C@H](C(N)=O)[C@@H](C)CC)[C@@H](C)CC`: 8%.
